Sampled rows, rich in hits. Any-hit rate of the full collection: about 1.3%.
CRFR2-BP antag: antagonists of CRF-BP/CRF-R2 complex, primary screen, cell-based, HEK293, calcium dye fluorescence, uHTS | CRF-induced calcium fluorescence | inhibition, % at 11.8 µM | 350,000 tested, 0.59% active | AID 588475, 2011;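 active = inhibition of the ligand-induced calcium signal above about 50% at the single tested concentration, limit read from the data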
CRFR2-BP ag: agonists of CRF-BP/CRF-R2 complex, primary screen, cell-based, HEK293, calcium dye fluorescence, uHTS; calcium dye fluorescence (FLIPR); percent of saturating CRF peptide response; CRF-binding protein / CRF receptor 2 complex (human); activation, % at 13.2 µM; 350,000 tested, 0.46% active;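 active = activation of at least 50%, plus an integration ratio under a set limit after plate pattern correction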
Tn7 DDE FP: inhibitors of Tn7 peptide binding to fibrin DD(E), primary screen, biochemical, fluorescence polarization, human fibrin, Tn7 probe; Fibrinogen beta chain (Homo sapiens), P02675; FP displacement of FITC-Tn7 peptide from fibrin DD(E); 0% = median of compound wells per plate; inhibition, % at 8.3 µM; 370,000 tested, 0.13% active; AID 720508, 2013;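 active = inhibition above the mean of compounds falling within the control limits plus 3 SD of them, cut at about 14% in these data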
Target sequence (P02675 whole entry, looked up): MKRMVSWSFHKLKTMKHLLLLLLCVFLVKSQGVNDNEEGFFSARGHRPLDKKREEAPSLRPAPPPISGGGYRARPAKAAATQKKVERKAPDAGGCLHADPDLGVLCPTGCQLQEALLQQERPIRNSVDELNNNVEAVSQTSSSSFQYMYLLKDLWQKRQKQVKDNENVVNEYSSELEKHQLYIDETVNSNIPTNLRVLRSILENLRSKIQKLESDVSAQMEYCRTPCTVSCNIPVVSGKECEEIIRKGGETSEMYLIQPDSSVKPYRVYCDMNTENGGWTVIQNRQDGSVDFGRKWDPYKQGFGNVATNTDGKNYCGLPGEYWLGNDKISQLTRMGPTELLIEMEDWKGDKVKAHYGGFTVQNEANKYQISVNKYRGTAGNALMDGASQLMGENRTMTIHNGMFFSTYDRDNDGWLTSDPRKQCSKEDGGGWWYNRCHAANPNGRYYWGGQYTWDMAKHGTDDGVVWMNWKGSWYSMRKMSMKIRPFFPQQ
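Test system – human fibrin DD(E) · Times – 10 min preincubation, 3 h with tracer, room temperature · Detection – fluorescence polarization of the labelled Tn7 tracer · Measure – percent inhibition normalized to high-control wells · Benchmarks – high control wells with 10 µM unlabelled Aha-Tn7 peptide (full inhibition) · Repeats – singlicate testing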
Tn6 DDE FP: inhibitors of Tn6 peptide binding to fibrin DD(E), primary screen, biochemical, fluorescence polarization, human fibrin, Tn6 probe; Fibrin DD(E) TRITC-Tn6 fluorescence polarization displacement; inhibition, % at 8.3 µM; 370,000 tested, 0.21% active;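 active = inhibition above a per-campaign cutoff: mean of compounds within control limits plus 3 SD, cut at about 15% in these data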
Tn7 DDE conf: inhibitors of Tn7 peptide binding to fibrin DD(E), confirmation, biochemical, fluorescence polarization, human fibrin, Tn7 probe | inhibition, % at 8.3 µM | AID 720628, 2013 | shares compounds with Tn7 DDE FP | 460 tested, 5% active | FP displacement of TRITC-Tn7 peptide from DD(E); 0% set at plate's compound-well median;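 active = inhibition above the campaign cutoff, the mean of compounds within control limits plus 3 SD, cut at about 14% in these data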;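 also: displacers lower polarization since freed probe rises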
DDE Tn7 FP ctr: counter-screen hit for Tn7 peptide-fibrin DD(E) binding disruption | shares compounds with Tn7 DDE FP | TRITC-Tn7 probe displacement, fluorescence polarization | inhibition, % at 8.3 µM | 460 tested, 3% active | AID 720633;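 active = inhibition above the cutoff, the mean of compounds lying between the control bounds plus 3 SD of those compounds, cut at about 17% in these data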
Of the large screens only hits and unclear results are named; the others gave an inactive call (follow-up assays come after a bar, where shown).

COc1ccc(S(=O)(=O)N2CCC(C(=O)N[C@@H](C)C(=O)NCc3ccc(F)cc3)CC2)cc1	none
COC(=O)[C@]12C[C@H](CC(=O)NCC3CCCCC3)C(=O)N(Cc3ccc4c(c3)OCO4)C1=C[C@H](COCc1ccccc1)O[C@@H]2C	none (no result: CRFR2-BP antag, CRFR2-BP ag)
COc1ccc(Cl)cc1NC(=O)NC(C)C	none
CC(=N\NC(=O)c1ccc([N+](=O)[O-])cc1)/C(=N/O)C(=O)Nc1ccccc1	Tn7 DDE FP 16 | Tn7 DDE conf inactive | DDE Tn7 FP ctr inactive
NS(=O)(=O)c1ccc(NC(=O)CSc2ncnc3ccccc23)cc1	Tn7 DDE FP 14 | Tn7 DDE conf inactive | DDE Tn7 FP ctr inactive
O=S1(=O)C=CCN1Cc1cn(Cc2ccc(C(F)(F)F)cc2)nn1	none (no result: CRFR2-BP antag, CRFR2-BP ag)
Cn1c(=O)c(NC2CCCCC2)c2c3c(cccc31)C(=O)c1ccccc1-2	Tn7 DDE FP 19 | Tn7 DDE conf inactive | DDE Tn7 FP ctr inactive
COc1ccc(S[C@]2(C(=O)N3CCCC3)CC(=O)N(C(=O)C3CC3)[C@@H]2c2ccc(OC)cc2)cc1	none (no result: CRFR2-BP antag, CRFR2-BP ag)
COC(=O)C[C@@H]1CC[C@@H]2[C@H](COc3ccc(NC(=O)c4cccc(OC)c4)cc3C(=O)N2C)O1	none (no result: CRFR2-BP antag, CRFR2-BP ag)
CCOC(=O)[C@@]12CCCC3=C1N(CCC3)C(=O)[C@H]2CC(=O)NCc1cccc2ccccc12	none (no result: CRFR2-BP antag, CRFR2-BP ag)
N/C(=N\OC(=O)c1ccc2c(c1)OCO2)c1ccc(Cl)cc1	none
COc1ccccc1S(=O)(=O)Cc1ccc(C(=O)NCc2ccco2)o1	none
COc1ccc(/C=N/NC(=O)c2[nH]c3ccc(C)cc3c2-c2ccccc2)c(C(=O)O)c1OC	none
O=C(O)c1cc(=O)c2ccccc2[nH]1	Tn7 DDE FP 14 | Tn7 DDE conf inactive | DDE Tn7 FP ctr inactive
COc1cc(C2c3cc4c(cc3OC(NCc3ccccc3)C2C)OCO4)cc(OC)c1OC (stereo not given)	Tn7 DDE FP 14 | Tn7 DDE conf inactive | DDE Tn7 FP ctr inactive
CCCNC(=O)N1[C@@H](CO)[C@H](c2ccc(C3=CCCC3)cc2)[C@@H]1CN(CC)S(=O)(=O)c1ccccc1[N+](=O)[O-]	none (no result: CRFR2-BP antag, CRFR2-BP ag)
O=C(c1oc2ccccc2c1N1CCCCC1)N1CCCCC1	Tn7 DDE FP 15 | Tn7 DDE conf inactive | DDE Tn7 FP ctr inactive
COC(=O)c1cc2occc2n1CC(=O)Nc1ccc(C)cc1C	Tn7 DDE FP 14 | Tn7 DDE conf inactive | DDE Tn7 FP ctr inactive
CNCCC1Sc2ccccc2Oc2ccccc21 (stereo not given)	Tn7 DDE FP 14 | Tn7 DDE conf inactive | DDE Tn7 FP ctr inactive
CC(=O)Nc1ccc(Nc2c3c4c(cccc4n(C)c2=O)C(=O)c2ccccc2-3)cc1	Tn7 DDE FP 19 | Tn7 DDE conf inactive | DDE Tn7 FP ctr inactive
CC1(C)C[C@@H]2C[C@@](C)(CN2C(=O)c2ccccc2)C1	none
CCOC(=O)c1c(C)oc2c1C(=O)c1ccccc1C2=O	none
CC(C)Oc1ccc(Oc2ccc(C#C[C@H](C)N3C(=O)c4ccccc4C3=O)cc2)cn1	none (no result: CRFR2-BP antag, CRFR2-BP ag)
Cc1cc(C)n(-c2ccc(C(=O)O)cc2)n1	Tn7 DDE FP 14 | Tn7 DDE conf inactive | DDE Tn7 FP ctr inactive
Cc1cc(C)nc(NS(=O)(=O)c2ccc(N/C=C\C(=O)c3ccc(Cl)cc3)cc2)n1	Tn7 DDE FP 14 | Tn7 DDE conf inactive | DDE Tn7 FP ctr inactive
C/C(=C/c1c[n+](Cc2ccc3c(c2)OCO3)c(N)[nH]1)Cn1[nH]c(=O)n(-c2ccccc2)c1=O	none (no result: CRFR2-BP antag, CRFR2-BP ag)
O=C(CN1C(=O)c2ccccc2S1(=O)=O)NC1CCCCCC1	none
CN(C)c1ccc(/C=N/NC(=O)c2ccc(CN3CCOCC3)cc2)cc1Br	Tn7 DDE FP 14 | Tn7 DDE conf inactive | DDE Tn7 FP ctr inactive
C[C@@H]1COC(=O)[C@H](Cc2ccc(F)cc2)C/C=C\C[C@@H](CC(=O)NCCO)C(=O)N1	Tn7 DDE FP 15 | Tn7 DDE conf inactive | DDE Tn7 FP ctr inactive
Cc1ccc(NC(=O)Cn2c(O)c(N=NC(N)=O)c3ccccc32)cc1	Tn7 DDE FP 14 | Tn7 DDE conf inactive | DDE Tn7 FP ctr inactive
N/C(=N\OC(=O)c1ccc2c(c1)OCO2)c1ccncc1	Tn7 DDE FP 15 | Tn7 DDE conf inactive | DDE Tn7 FP ctr inactive
C=CCN1C(=O)[C@@H](CC(=O)N2CCN(C(=O)OCC)CC2)[C@]2(C(=O)OC)CCCCC=C12	none (no result: CRFR2-BP antag, CRFR2-BP ag)
CC1(C(=O)N2CCC(Oc3cccnc3)CC2)CC1	none (no result: CRFR2-BP antag, CRFR2-BP ag)
COc1ccc(C(=O)NNC(=S)NC(=O)c2ccco2)cc1	none
c1coc(-c2nnc(SCc3cn4ccccc4n3)o2)c1	Tn7 DDE FP 14 | Tn7 DDE conf inactive | DDE Tn7 FP ctr inactive
O=C(Cc1ccccc1)NNC1=NS(=O)(=O)c2ccccc21	Tn7 DDE FP 14 | Tn7 DDE conf inactive | DDE Tn7 FP ctr inactive
COc1ccc(CC(=O)Nc2c3c(nn2C(C)(C)C)CS(=O)(=O)C3)cc1	none
COc1ccc(N2C(=O)CSC2c2cccc(OC)c2OC)cc1 (stereo not given)	Tn7 DDE FP 14 | Tn7 DDE conf inactive | DDE Tn7 FP ctr inactive
CCOC(=O)CC[C@@]1(C(=O)OCC)C[C@@H](CC(=O)NCCc2ccccc2OC)C(=O)N2CCCC=C21	none (no result: CRFR2-BP antag, CRFR2-BP ag)
Cc1ccc(CSc2nnc3ccc(-c4ccncc4)nn23)cc1	Tn7 DDE FP 14 | Tn7 DDE conf inactive | DDE Tn7 FP ctr inactive
CSc1cccc(NC(=O)C(=O)NCc2ccccc2)c1	none
Cc1ccc(S(=O)(=O)N(C)[C@H]2C[C@H]3c4cc(N5CCOCC5)ccc4CCN3C[C@H]2[C@H](C)O)cc1	none (no result: CRFR2-BP antag, CRFR2-BP ag)
CC(=O)Nc1ccc(NC2=CC(=O)c3ccccc3C2=O)cc1	none
CCc1ccc(CNC(=O)c2cc3c(C)nc4ccccc4c3o2)cc1	Tn7 DDE FP 14 | Tn7 DDE conf inactive | DDE Tn7 FP ctr inactive
COC(=O)[C@H](C)NC(=O)C(Cc1ccc2c(c1)OCO2)NC(C)=O (stereo not given in full)	none (no result: CRFR2-BP antag, CRFR2-BP ag)
CCOC(=O)/C(C#N)=C\c1ccc(O)c(OC)c1	none
O=C(c1cc2nc(-c3ccccc3)cc(-c3ccccc3)n2n1)N1CCCC1	none
C=CCOc1ccc2c(c1)CCC1C2CCC2(C)C(O)C(O)CC12 (stereo not given)	Tn7 DDE FP 14 | Tn7 DDE conf inactive | DDE Tn7 FP ctr inactive
COc1ccc(NC(=O)C[C@H]2C(=O)N(c3ccc(Br)cc3)C[C@@H]2c2ccc(OC)cc2)cc1	Tn7 DDE FP 14 | Tn7 DDE conf inactive | DDE Tn7 FP ctr inactive
CCCCNC(=O)C[C@H]1C[C@@]2(C(=O)OC)C(=C[C@H](C(C)C)O[C@@H]2C2CC2)N(Cc2ccc3c(c2)OCO3)C1=O	none (no result: CRFR2-BP antag, CRFR2-BP ag)
C/C(=N\NC(=O)CSCc1ccc(Cl)cc1)c1ccc2c(c1)OCCO2	Tn7 DDE FP 14 | Tn7 DDE conf inactive | DDE Tn7 FP ctr inactive
CCCCNC(=O)C[C@H]1C[C@@]2(C(=O)OC)C(=C[C@H](C(C)(C)C)O[C@@H]2C)N(Cc2ccco2)C1=O	none (no result: CRFR2-BP antag, CRFR2-BP ag)
